Here are results for 37 compounds from ChEMBL document CHEMBL4706708, “Improving the solubility of anti-proliferative thieno[2,3-b]quinoline-2-carboxamides” (Bioorg Med Chem, 2021).

The test system of data set [1] is HCT-116. The experiment in a line: Antiproliferative activity against human HCT-116 cells assessed as cell growth at 1 uM measured after 3 days by [3H]-thymidine incorporation assay relative to control. The settings on record: HCT-116, 72 h, time 3 day, read-out: Activity. The format is functional. The gist of the method:
(§1)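 HCT116 and MDA-MB-231 cells from ATCC, seeded at 3000 cells/well, exposed to inhibitor for three days; 0.04 µCi 3H-thymidine added per well 5 h before harvest onto glass fibre filters, incorporation counted by scintillation and expressed relative to untreated controls. Triplicate wells, at least two independent experiments. Single-point screen at 1 µM; IC50 determined from varying concentrations.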

Data set [2] deals with MDA-MB-231. The experiment in a line: Antiproliferative activity against human MDA-MB-231 cells assessed as cell growth at 1 uM measured after 3 days by [3H]-thymidine incorporation assay relative to control. The format is functional. As to conditions: MDA-MB-231, 72 h, time 3 day, read-out: Activity. The gist of the method:
as §1
(Uptake of a labelled nucleoside into DNA is a usual measure of proliferation.)

Data set [3] is described as follows: Thermodynamic solubility of compound in water measured after 15 mins RP-HPLC analysis. The class given is physicochemical. The settings on record: read-out: Therm_solubility.

Each structure is given as a SMILES string. Converted amounts (≈) assume the structure as drawn.

In the case of `CN1CCc2nc3sc(C(=O)Nc4ccccc4)c(N)c3cc2C1`, the growth at 1 µM was 100% in data set [1] and 91.2% in data set [2].

Consider `Nc1c(C(=O)Nc2ccc3c(c2)OCCO3)sc2nc3c(cc12)CN(Cc1ccccc1)CC3`, for which the growth at 1 µM in data set [1] stood at 83.2%; in data set [2] it was 94.9%. In addition, in data set [3], the solubility thermodynamic at 0.25 h was found to be 0.7 µg/mL (≈ 1.48 µM).

On to `Nc1c(C(=O)Nc2cccc3ncccc23)sc2nc3c(cc12)C(=O)CCC3`, for which the growth at 1 µM in data set [1] amounted to 96.3%; in data set [2], 96.9%. For the same compound, in data set [3], the solubility thermodynamic at 0.25 h was 0.41 µg/mL (≈ 1.06 µM).

With `CC(=O)c1cc2c(N)c(C(=O)Nc3cncc4ccccc34)sc2nc1C`, the results for the growth at 1 µM in data set [1] and in data set [2] were 96.2% and 105%, respectively. In addition, in data set [3], the solubility thermodynamic at 0.25 h amounted to 0.09 µg/mL (≈ 0.239 µM).

With `CC(=O)c1cc2c(N)c(C(=O)Nc3cccc4ccncc34)sc2nc1C`, the values for the growth at 1 µM in data set [1] and in data set [2] were 108% and 101%, respectively. The solubility thermodynamic at 0.25 h in data set [3] is 1.06 µg/mL (≈ 2.82 µM).

As to `Nc1c(C(=O)Nc2cncc3ccccc23)sc2nc3c(cc12)C(=O)CCC3`, the growth at 1 µM in data set [1] is 97.8%; in data set [2], 111%. The solubility thermodynamic at 0.25 h in data set [3] stood at 0.71 µg/mL (≈ 1.83 µM).

In the case of `Nc1c(C(=O)Nc2ccccn2)sc2nc3c(cc12)C(=O)CCC3`, the growth at 1 µM in data set [1] is 10.2%; in data set [2], 27%. Moreover, the solubility thermodynamic at 0.25 h in data set [3] is 0.64 µg/mL (≈ 1.89 µM).

For `Nc1c(C(=O)Nc2cccc3cccnc23)sc2nc3c(cc12)CN(Cc1ccccc1)CC3`, the figures for the growth at 1 µM in data set [1] and in data set [2] were 98.2% and 104%, respectively. In addition, the solubility thermodynamic at 0.25 h in data set [3] worked out at 1.17 µg/mL (≈ 2.51 µM).

On to `Cc1nc2sc(C(=O)Nc3ccncc3)c(N)c2cc1C(C)O` (configuration not stated), for which the results for the growth at 1 µM in data set [1] and in data set [2] were 111% and 113%, respectively. In addition, in data set [3], the solubility thermodynamic at 0.25 h turned out to be 2.85 µg/mL (≈ 8.68 µM).

Take `Cc1nc2sc(C(=O)Nc3cccc4ncccc34)c(N)c2cc1C(C)O` (configuration not stated): the growth at 1 µM in data set [1] was 92%; in data set [2] it was 112%. Further, the solubility thermodynamic at 0.25 h in data set [3] came to 0.89 µg/mL (≈ 2.35 µM).

For `Cc1nc2sc(C(=O)Nc3ccnc4ccccc34)c(N)c2cc1C(C)O` (configuration not stated), the growth at 1 µM turned out to be 93.6% in data set [1] and 107% in data set [2]. Besides, the solubility thermodynamic at 0.25 h in data set [3] was 18.5 µg/mL (≈ 49 µM).

On to `CC(=O)c1cc2c(N)c(C(=O)Nc3ccccn3)sc2nc1C`, for which the growth at 1 µM in data set [1] turned out to be 91.7%; in data set [2], 92.9%. Moreover, in data set [3], the solubility thermodynamic at 0.25 h came out at 0.45 µg/mL (≈ 1.38 µM).

Consider `Cc1nc2sc(C(=O)Nc3cccc4cccnc34)c(N)c2cc1C(C)O` (configuration not stated), for which the growth at 1 µM in data set [1] came out at 110%; in data set [2], 102%.

Consider `Cc1nc2sc(C(=O)Nc3cccc4c3OCCO4)c(N)c2cc1C(C)O` (configuration not stated), for which the growth at 1 µM came to 58.4% in data set [1] and 62.3% in data set [2]. Further, the solubility thermodynamic at 0.25 h in data set [3] turned out to be 3.06 µg/mL (≈ 7.94 µM).

Consider `Cc1nc2sc(C(=O)Nc3ccccn3)c(N)c2cc1C(C)O` (configuration not stated), for which the growth at 1 µM worked out at 96.5% in data set [1] and 93.8% in data set [2]. In data set [3], the solubility thermodynamic at 0.25 h was 5.43 µg/mL (≈ 16.5 µM).

Consider `CC(=O)c1cc2c(N)c(C(=O)Nc3cccc4cnccc34)sc2nc1C`, for which the growth at 1 µM in data set [1] amounted to 111%; in data set [2], 99.8%.

With `Cc1nc2sc(C(=O)Nc3cccc4cnccc34)c(N)c2cc1C(C)O` (configuration not stated), the values for the growth at 1 µM in data set [1] and in data set [2] were 110% and 102%, respectively. For the same compound, the solubility thermodynamic at 0.25 h in data set [3] was found to be 7.55 µg/mL (≈ 19.9 µM).

`Cc1nc2sc(C(=O)Nc3ccc4c(c3)OCCO4)c(N)c2cc1C(C)O` (configuration not stated): the figures for the growth at 1 µM in data set [1] and in data set [2] were 94.9% and 105%, respectively. Also, in data set [3], the solubility thermodynamic at 0.25 h turned out to be 0.27 µg/mL (≈ 0.7 µM).

As to `Nc1c(C(=O)Nc2ccncc2)sc2nc3c(cc12)C(=O)CCC3`, the growth at 1 µM in data set [1] amounted to 110%; in data set [2], 108%. For the same compound, the solubility thermodynamic at 0.25 h in data set [3] is 1.54 µg/mL (≈ 4.55 µM).

Turning to `Nc1c(C(=O)Nc2cccc3ncccc23)sc2nc3c(cc12)CN(Cc1ccccc1)CC3`, the growth at 1 µM in data set [1] is 104%; in data set [2], 91.3%. In addition, in data set [3], the solubility thermodynamic at 0.25 h turned out to be 0.62 µg/mL (≈ 1.33 µM).

Take `Nc1c(C(=O)Nc2cccc3cccnc23)sc2nc3c(cc12)C(=O)CCC3`: the growth at 1 µM in data set [1] is 101%; in data set [2], 99.2%. The solubility thermodynamic at 0.25 h in data set [3] came out at 0.44 µg/mL (≈ 1.13 µM).

Regarding `Cc1nc2sc(C(=O)Nc3cncc4ccccc34)c(N)c2cc1C(C)O` (configuration not stated), the growth at 1 µM in data set [1] worked out at 109%; in data set [2], 106%.

For the compound `Nc1c(C(=O)Nc2cccc3c2OCCO3)sc2nc3c(cc12)C(=O)CCC3`, the figures for the growth at 1 µM in data set [1] and in data set [2] were 18.6% and 17.8%, respectively. The solubility thermodynamic at 0.25 h in data set [3] turned out to be 0.12 µg/mL (≈ 0.303 µM).

Take `CC(=O)c1cc2c(N)c(C(=O)Nc3ccncc3)sc2nc1C`: the growth at 1 µM in data set [1] is 103%; in data set [2] it was 97.2%. Moreover, the solubility thermodynamic at 0.25 h in data set [3] worked out at 0.45 µg/mL (≈ 1.38 µM).

In the case of `Nc1c(C(=O)Nc2ccnc3ccccc23)sc2nc3c(cc12)CN(Cc1ccccc1)CC3`, the values for the growth at 1 µM in data set [1] and in data set [2] were 82.8% and 104%, respectively. Moreover, the solubility thermodynamic at 0.25 h in data set [3] stood at 3.83 µg/mL (≈ 8.23 µM).

With `Nc1c(C(=O)Nc2cccc3cnccc23)sc2nc3c(cc12)CN(Cc1ccccc1)CC3`, the values for the growth at 1 µM in data set [1] and in data set [2] were 110% and 108%, respectively. In data set [3], the solubility thermodynamic at 0.25 h stood at 1.12 µg/mL (≈ 2.41 µM).

Turning to `Nc1c(C(=O)Nc2cccc3ccncc23)sc2nc3c(cc12)CN(Cc1ccccc1)CC3`, the growth at 1 µM in data set [1] was found to be 103%; in data set [2], 108%. Further, in data set [3], the solubility thermodynamic at 0.25 h is 2.79 µg/mL (≈ 5.99 µM).

As for `Nc1c(C(=O)Nc2cccc3cnccc23)sc2nc3c(cc12)C(=O)CCC3`, the growth at 1 µM in data set [1] was 103%; in data set [2], 107%. Also, in data set [3], the solubility thermodynamic at 0.25 h came out at 1.67 µg/mL (≈ 4.3 µM).

Consider `Nc1c(C(=O)Nc2ccc3c(c2)OCCO3)sc2nc3c(cc12)C(=O)CCC3`, for which the growth at 1 µM is 76.2% in data set [1] and 102% in data set [2]. The solubility thermodynamic at 0.25 h in data set [3] is 0.32 µg/mL (≈ 0.809 µM).

As for `CC(=O)c1cc2c(N)c(C(=O)Nc3ccc4c(c3)OCCO4)sc2nc1C`, the growth at 1 µM in data set [1] turned out to be 104%; in data set [2], 103%. The solubility thermodynamic at 0.25 h in data set [3] was found to be 0.19 µg/mL (≈ 0.496 µM).

Regarding `Nc1c(C(=O)Nc2ccnc3ccccc23)sc2nc3c(cc12)C(=O)CCC3`, the growth at 1 µM in data set [1] was 101%; in data set [2], 107%. The solubility thermodynamic at 0.25 h in data set [3] was 0.64 µg/mL (≈ 1.65 µM).

Regarding `Nc1c(C(=O)Nc2cccc3c2OCCO3)sc2nc3c(cc12)CN(Cc1ccccc1)CC3`, the growth at 1 µM in data set [1] amounted to 88.2%; in data set [2] it was 89.3%. In addition, in data set [3], the solubility thermodynamic at 0.25 h was 2.1 µg/mL (≈ 4.44 µM).

Regarding `Nc1c(C(=O)Nc2cccc3ccccc23)sc2nc3c(cc12)COCC3`, the growth at 1 µM in data set [1] turned out to be 100%; in data set [2], 78.3%. In addition, the solubility thermodynamic at 0.25 h in data set [3] was found to be 4 µg/mL (≈ 10.7 µM).

As for `CC(=O)c1cc2c(N)c(C(=O)Nc3cccc4ncccc34)sc2nc1C`, the growth at 1 µM in data set [1] came out at 93%; in data set [2], 98.7%. In addition, in data set [3], the solubility thermodynamic at 0.25 h came out at 1.3 µg/mL (≈ 3.45 µM).

Take `Nc1c(C(=O)Nc2cccc3ccncc23)sc2nc3c(cc12)C(=O)CCC3`: the results for the growth at 1 µM in data set [1] and in data set [2] were 98.1% and 115%, respectively. Besides, in data set [3], the solubility thermodynamic at 0.25 h amounted to 1.94 µg/mL (≈ 4.99 µM).

Consider `Cc1nc2sc(C(=O)Nc3cccc4ccncc34)c(N)c2cc1C(C)O` (configuration not stated), for which the growth at 1 µM turned out to be 83.1% in data set [1] and 94.6% in data set [2]. Moreover, the solubility thermodynamic at 0.25 h in data set [3] was 10.1 µg/mL (≈ 26.6 µM).

In the case of `CC(=O)c1cc2c(N)c(C(=O)Nc3cccc4cccnc34)sc2nc1C`, the values for the growth at 1 µM in data set [1] and in data set [2] were 97% and 86.7%, respectively. Besides, in data set [3], the solubility thermodynamic at 0.25 h worked out at 3 µg/mL (≈ 7.97 µM).
